These results are taken from ChEMBL document CHEMBL4177580, “New 5-HT1A, 5HT2A and 5HT2C receptor ligands containing a picolinic nucleus: Synthesis, in vitro and in vivo pharmacological evaluation” (Bioorg Med Chem, 2017).

The structures appear in SMILES notation. The source made the active and inactive calls.

Usually Ki stands for the equilibrium dissociation constant of an inhibitor or competing ligand from its target.

Data set [1] deals with D(1A) dopamine receptor (Homo sapiens, UniProt P21728). The data set is described as follows: Displacement of [3H]SCH-23390 from human recombinant dopamine D1 receptor expressed in CHO cells. It counts as cell-based. For orientation: Displacement assays read how much labelled ligand stays bound in the presence of the test substance.
The subject of data set [2] is Mus musculus. The experiment in a line: Antidepressant-like activity in Swiss albino mouse assessed as reduction in immobility time at 7.5 mg/kg, ip dosed 1 hr before test by forced swimming test. In kind it is functional, organism-based. The method, boiled down:
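Male Swiss albino mice (18–24 g), compound i.p. in 0.1% DMSO/0.5% methylcellulose 1 h pre-test. Porsolt swim: cylinder 25 cm high, 10 cm diameter, 10 cm water at 23–25°C, 6 min session; immobility scored over last 4 min. Blind observer; one-way ANOVA with Dunnett's; mean ± SEM.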

Data set [3] addresses 5-hydroxytryptamine receptor 2A (Rattus norvegicus, UniProt P14842). The experiment in a line: Displacement of [3H]ketanserin from serotonin 5-HT2A receptor in Sprague-Dawley rat brain cortex homogenates incubated for 15 mins by liquid scintillation spectrometry.
Data set [4] relates to Mus musculus. The experiment in a line: Induction of hypothermia in Swiss albino mouse assessed as reduction in body temperature at 30 mg/kg, ip measured after 60 mins post dose. In kind it is functional, organism-based. The procedure, abridged: (§1)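 Normothermic male Swiss mice; rectal thermistor readings over 180 min. Baseline is the mean of readings 60 and 30 min before dosing; readings at 30, 60, 90, 120 min post-injection; Δt = tf − ti. Test compounds i.p. (DMSO/methylcellulose); 8-OH-DPAT (5 mg/kg) and WAY 100635 (0.1 mg/kg) s.c. in water. Two-way ANOVA, Bonferroni.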

Data set [5] concerns the target T1, Adrenergic receptor alpha-1 (Rattus norvegicus, UniProt P15823+P23944+P43140).
T1 sequence (P15823 whole entry): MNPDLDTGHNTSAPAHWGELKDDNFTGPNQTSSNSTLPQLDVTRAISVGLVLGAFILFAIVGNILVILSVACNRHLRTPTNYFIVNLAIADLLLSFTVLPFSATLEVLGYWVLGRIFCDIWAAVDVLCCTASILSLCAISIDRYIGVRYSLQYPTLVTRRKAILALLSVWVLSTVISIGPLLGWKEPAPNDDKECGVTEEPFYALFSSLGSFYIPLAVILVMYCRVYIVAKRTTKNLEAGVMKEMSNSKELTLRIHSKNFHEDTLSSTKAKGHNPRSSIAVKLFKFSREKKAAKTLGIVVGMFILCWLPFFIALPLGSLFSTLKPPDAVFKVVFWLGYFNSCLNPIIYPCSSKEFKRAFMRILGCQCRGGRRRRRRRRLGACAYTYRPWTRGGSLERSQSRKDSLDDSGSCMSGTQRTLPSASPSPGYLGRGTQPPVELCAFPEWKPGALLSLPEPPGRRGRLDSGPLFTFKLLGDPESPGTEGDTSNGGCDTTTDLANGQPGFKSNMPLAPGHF
T1 sequence (P23944 whole entry): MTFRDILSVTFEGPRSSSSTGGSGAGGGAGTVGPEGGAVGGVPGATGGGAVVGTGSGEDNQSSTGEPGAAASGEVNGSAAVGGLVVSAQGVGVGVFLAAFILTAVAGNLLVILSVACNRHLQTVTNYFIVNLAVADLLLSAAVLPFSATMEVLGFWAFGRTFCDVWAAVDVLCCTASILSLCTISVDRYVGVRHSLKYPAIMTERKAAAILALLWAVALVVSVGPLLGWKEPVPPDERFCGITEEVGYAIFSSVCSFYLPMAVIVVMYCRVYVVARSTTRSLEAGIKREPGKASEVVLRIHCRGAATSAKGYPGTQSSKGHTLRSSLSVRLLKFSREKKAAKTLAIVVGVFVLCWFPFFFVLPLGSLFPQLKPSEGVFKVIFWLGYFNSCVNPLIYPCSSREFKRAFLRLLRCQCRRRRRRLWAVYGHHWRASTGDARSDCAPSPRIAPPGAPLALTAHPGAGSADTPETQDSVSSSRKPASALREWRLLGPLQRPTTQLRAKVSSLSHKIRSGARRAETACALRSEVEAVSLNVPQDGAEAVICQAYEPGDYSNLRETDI
T1 sequence (P43140 whole entry): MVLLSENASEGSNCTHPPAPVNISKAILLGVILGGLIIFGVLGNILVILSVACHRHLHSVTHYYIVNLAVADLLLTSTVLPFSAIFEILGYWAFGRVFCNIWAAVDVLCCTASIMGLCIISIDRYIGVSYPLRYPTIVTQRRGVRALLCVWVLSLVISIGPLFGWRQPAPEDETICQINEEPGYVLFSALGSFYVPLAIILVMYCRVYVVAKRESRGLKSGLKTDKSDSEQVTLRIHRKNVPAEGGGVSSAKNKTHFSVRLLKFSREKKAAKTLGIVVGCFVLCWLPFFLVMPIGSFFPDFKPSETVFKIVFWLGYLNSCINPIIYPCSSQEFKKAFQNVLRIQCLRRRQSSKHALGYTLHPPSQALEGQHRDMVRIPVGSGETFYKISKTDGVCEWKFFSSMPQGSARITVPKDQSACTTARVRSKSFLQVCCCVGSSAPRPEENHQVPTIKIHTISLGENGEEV
The data set is described as follows: Displacement of [3H]prazosin from adrenergic alpha1 receptor in rat cerebral cortex.

The subject of data set [6] is Rattus norvegicus. The data set is described as follows: In-vivo 5-HT1A receptor antagonist activity in Wistar rat assessed as reduction in 8-OH-DPAT-stimulated induction of lower lip retraction by measuring lower lip retraction score at 30 mg/kg, ip dosed 15 mins before test (reference value: 2.875 +/- 0.08183).
Data set [7] concerns Mus musculus. The experiment in a line: Toxicity in Swiss albino mouse assessed as effect on motor coordination at 3.75 to 15 mg/kg, ip dosed 60 mins before test by Chimney test. It counts as organism-based. The note with it: in vivo, 1 h. The procedure, abridged:
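Chimney test in male Swiss mice after i.p. dosing 60 min earlier: impairment defined as failure to climb backwards up a tube (3 cm inner diameter, 25 cm long) within 60 s. Animals pre-trained once daily for 3 days. One-way ANOVA with Dunnett's.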

In data set [8] the test system is Rattus norvegicus. The data set is described as follows: In-vivo 5-HT1A receptor agonist activity in Wistar rat assessed as induction of lower lip retraction by measuring lower lip retraction score at 30 mg/kg, ip dosed 15 mins before test (reference value: 0.0 +/- 0.0).
The subject of data set [9] is Mus musculus. The experiment in a line: Anxiolytic-like activity in Swiss albino mouse assessed as increase in time spent in open arms at 3.75 to 15 mg/kg measured for 5 mins test period by elevated plus maze test. It counts as functional, organism-based.
Data set [10] concerns Mus musculus. The data set is described as follows: Induction of hypothermia in Swiss albino mouse assessed as reduction in body temperature at 30 mg/kg, ip measured after 30 mins post dose. It counts as functional, organism-based. The procedure, abridged: as §1
Data set [11] relates to Mus musculus. The data set is described as follows: Toxicity in Swiss albino mouse assessed as reduction in spontaneous locomotor activity at 7.5 mg/kg, ip dosed 60 mins before test. In kind it is organism-based. The note with it: in vivo, 1 h. The procedure, abridged:
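Spontaneous locomotion: mice dosed i.p. 60 min before being placed individually in an actometer for 30 min. Distance travelled read at 6 and 30 min. Cages cleaned with 70% ethanol between animals. One-way ANOVA with Dunnett's; mean ± SEM of one experiment.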

Sequence of 5-hydroxytryptamine receptor 2A (P14842 whole entry): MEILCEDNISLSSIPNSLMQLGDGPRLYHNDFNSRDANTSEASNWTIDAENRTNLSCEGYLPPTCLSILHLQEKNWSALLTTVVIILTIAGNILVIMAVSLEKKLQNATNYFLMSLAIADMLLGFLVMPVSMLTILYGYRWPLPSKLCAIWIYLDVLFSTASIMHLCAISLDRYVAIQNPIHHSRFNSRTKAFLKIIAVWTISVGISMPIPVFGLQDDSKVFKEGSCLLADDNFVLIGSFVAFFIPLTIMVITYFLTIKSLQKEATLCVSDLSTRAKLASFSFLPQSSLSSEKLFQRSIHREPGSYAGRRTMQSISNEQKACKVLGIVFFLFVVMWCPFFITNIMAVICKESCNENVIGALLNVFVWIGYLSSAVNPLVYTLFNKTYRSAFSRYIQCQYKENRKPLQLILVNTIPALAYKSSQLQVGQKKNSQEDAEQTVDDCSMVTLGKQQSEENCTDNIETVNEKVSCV
Sequence of D(1A) dopamine receptor (P21728 whole entry): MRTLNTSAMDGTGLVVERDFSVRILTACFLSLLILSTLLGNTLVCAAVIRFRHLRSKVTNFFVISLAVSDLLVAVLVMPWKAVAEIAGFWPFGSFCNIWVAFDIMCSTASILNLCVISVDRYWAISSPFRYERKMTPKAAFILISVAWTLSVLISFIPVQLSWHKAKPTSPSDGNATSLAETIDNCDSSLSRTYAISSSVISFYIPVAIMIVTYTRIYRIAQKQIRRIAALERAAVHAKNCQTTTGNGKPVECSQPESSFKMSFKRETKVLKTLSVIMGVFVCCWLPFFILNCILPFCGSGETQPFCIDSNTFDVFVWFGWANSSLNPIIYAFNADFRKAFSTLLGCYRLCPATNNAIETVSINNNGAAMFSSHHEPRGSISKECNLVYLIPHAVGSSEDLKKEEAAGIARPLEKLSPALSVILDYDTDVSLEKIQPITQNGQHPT

On to `O=C(NCCN1CCN(c2ccc(Cl)c(Cl)c2)CC1)c1ccccn1`, for which the Ki in [1] stood at 610 nM; in [3] it was 74.1 nM; in data set [5], 31 nM. In addition, the outcome in [2], in data set [4], in data set [9] and in data set [10] was Active. The values for the Activity_index in data set [6] and in [8] were 2.3 and 0.1429, respectively. Further, the Activity entry in data set [7] and in data set [11] was “Non-Toxic” in each case.
